In ChEMBL document CHEMBL4190277, “Discovery of imidazopyridines containing isoindoline-1,3-dione framework as a new class of BACE1 inhibitors: Design, synthesis and SAR analysis” (Eur J Med Chem, 2017):

Experiments:
Beta-secretase 1 [1] = molecular target: T1, Beta-secretase 1 (Homo sapiens, UniProt P56817); assay: Inhibition of human BACE1 (1 to 460 residues) expressed in baculovirus expression system at 10 uM using Rh-EVNLDAEFK-quencher as substrate after 90 mins by FRET assay
How it was run: (§1)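 FRET kit assay, manufacturer's protocol with small modifications. Compounds were taken from DMSO stocks and diluted in assay buffer (50 mM sodium acetate, pH 4.5). Substrate and compound were mixed, then enzyme (1 U/mL) was added to start the reaction. After about 90 min at room temperature, 2.5 M sodium acetate stop solution was added. Read-out was fluorescence at Ex 545/Em 585 nm. Triplicate wells, 3–4 independent experiments, mean ± SEM; OM99 served as reference inhibitor.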

Beta-secretase 1 [2] = molecular target: T1, Beta-secretase 1; assay: Inhibition of human BACE1 (1 to 460 residues) expressed in baculovirus expression system at 50 uM using Rh-EVNLDAEFK-quencher as substrate after 90 mins by FRET assay; how it was run: as §1
Beta-secretase 1 [3] = molecular target: T1, Beta-secretase 1; assay: Inhibition of human BACE1 (1 to 460 residues) expressed in baculovirus expression system using Rh-EVNLDAEFK-quencher as substrate after 90 mins by FRET assay
How it was run: as §1, with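 “added.” for “added. Read-out was fluorescence at Ex 545/Em 585 nm.”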

T1 sequence (P56817 whole entry, the tested form may be a part): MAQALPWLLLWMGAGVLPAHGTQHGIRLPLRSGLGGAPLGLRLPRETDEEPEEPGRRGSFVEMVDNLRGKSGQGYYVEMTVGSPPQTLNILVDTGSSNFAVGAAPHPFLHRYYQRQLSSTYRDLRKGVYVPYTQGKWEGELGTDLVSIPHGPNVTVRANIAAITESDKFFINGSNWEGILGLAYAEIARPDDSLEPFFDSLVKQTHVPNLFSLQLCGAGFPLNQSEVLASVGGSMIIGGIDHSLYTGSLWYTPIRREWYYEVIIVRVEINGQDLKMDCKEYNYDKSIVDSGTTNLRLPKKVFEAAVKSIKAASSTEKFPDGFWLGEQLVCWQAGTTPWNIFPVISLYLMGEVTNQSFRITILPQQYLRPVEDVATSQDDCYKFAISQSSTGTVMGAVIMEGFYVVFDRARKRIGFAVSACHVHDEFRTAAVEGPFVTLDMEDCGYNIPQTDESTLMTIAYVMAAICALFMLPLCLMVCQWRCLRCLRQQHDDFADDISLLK

SMILES | inhibition (Beta-secretase 1 [1]) [%] | inhibition (Beta-secretase 1 [2]) [%] | IC50 (Beta-secretase 1 [3]) [µM]
CC(C)(C)Nc1c(-c2ccc(OCCCN3C(=O)c4ccccc4C3=O)cc2)nc2ccc(Br)cn12 | 7.87 | 34.3 | 
CC(C)(C)Nc1c(-c2ccc(OCCCN3C(=O)c4ccccc4C3=O)cc2)nc2ccc(Cl)cn12 | 17.7 | 33 | 
COc1cc(-c2nc3ccc(Br)cn3c2NC2CCCCC2)ccc1OCCCN1C(=O)c2ccccc2C1=O | 36.7 | 43.2 | 
O=C1c2ccccc2C(=O)N1CCCOc1ccc(-c2nc3ccccn3c2NC2CCCCC2)cc1 | < 10 | < 10 | 
O=C1c2ccccc2C(=O)N1CCCOc1ccc(-c2nc3ccc(Br)cn3c2NC2CCCCC2)cc1 | 32.2 | 45.3 | 
COc1cc(-c2nc3ccc(Cl)cn3c2NC2CCCCC2)ccc1OCCCN1C(=O)c2ccccc2C1=O | 26.9 | 88.1 | 14.9
Cc1cccc2nc(-c3ccc(OCCCN4C(=O)c5ccccc5C4=O)cc3)c(NC3CCCCC3)n12 | 61.5 | 87.9 | 5.93
Cc1ccn2c(NC3CCCCC3)c(-c3ccc(OCCCN4C(=O)c5ccccc5C4=O)cc3)nc2c1 | 61.3 | 100 | 2.84
Cc1cccn2c(NC3CCCCC3)c(-c3ccc(OCCCN4C(=O)c5ccccc5C4=O)cc3)nc12 | 44.4 | 69.4 | 
Cc1ccc2nc(-c3ccc(OCCCN4C(=O)c5ccccc5C4=O)cc3)c(NC3CCCCC3)n2c1 | 37.6 | 63.7 | 29.4
Cc1ccn2c(NC(C)(C)C)c(-c3ccc(OCCCN4C(=O)c5ccccc5C4=O)cc3)nc2c1 | 24.2 | 18.3 | 
O=C1c2ccccc2C(=O)N1CCCOc1ccc(-c2nc3ccc(Cl)cn3c2NC2CCCCC2)cc1 | 11.5 | 19.6 | 
COc1cc(-c2nc3ccccn3c2NC2CCCCC2)ccc1OCCCN1C(=O)c2ccccc2C1=O | 29.3 | 69.5 | 
COc1cc(-c2nc3ccc(Cl)cn3c2NC(C)(C)C)ccc1OCCCN1C(=O)c2ccccc2C1=O | 19.4 | 37.9 | 
COc1cc(-c2nc3ccc(Br)cn3c2NC(C)(C)C)ccc1OCCCN1C(=O)c2ccccc2C1=O | 33.2 | 48.7 | 
